Experimental data: ChEMBL document CHEMBL1811832, “Transformation of isosteviol lactam by fungi and the suppressive effects of its transformed products on LPS-induced iNOS expression in macrophages” (2011)

Tested on: RAW264.7
Assay: Antiinflammatory activity against mouse RAW264.7 cells assessed as inhibition of LPS-induced iNOS mRNA expression at 10 uM after 24 hrs by RT-PCR relative to control
Type: functional
Summary of the method: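 Murine RAW 264.7 macrophages stimulated with LPS 100 ng/mL for 4 h, then treated with compound at 10 μM for 24 h with LPS still present; dexamethasone as reference. Total RNA extracted with TRIzol, oligo(dT)-primed cDNA, real-time PCR (50 cycles, dissociation-curve check). iNOS mRNA expressed as fold relative to LPS-only cells; mean ± SEM, n = 3, paired two-tailed t-test.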

Compound | fold change (FC)
C[C@@]12CC[C@H]3[C@]4(C)CCC[C@@](C)(C(=O)O)[C@H]4C[C@H](O)[C@]3(CC(=O)N1)C2 | 0.61
C[C@@]12CCC[C@@](C)(C(=O)O)[C@H]1CC[C@]13CC(=O)N[C@](C)(C1)[C@@H](O)C[C@H]32 | 0.13
C[C@]12CC[C@H]3[C@]4(C)CCC[C@@](C)(C(=O)O)[C@H]4CC[C@@]3(C1)[C@H](Cl)C(=O)N2 | 0.85
CC1=C[C@@]2(CC#N)[C@@H](O)C[C@H]3[C@@](C)(CCC[C@@]3(C)C(=O)O)[C@@H]2CC1 | 0.12
CC1=C[C@@]2(CC#N)CC[C@H]3[C@](C)([C@@H]2CC1)[C@@H](O)CC[C@@]3(C)C(=O)O | 0.43
C=C1C[C@@]2(CC#N)CC[C@H]3[C@@](C)(CCC[C@@]3(C)C(=O)O)[C@@H]2C[C@H]1Cl | 0.3
CCO[C@@H]1C[C@@H]2[C@@](CC#N)(C=C1C)CC[C@H]1[C@@]2(C)CCC[C@@]1(C)C(=O)O | 0.21
CO[C@H]1C[C@@H]2[C@@](CC#N)(C=C1C)CC[C@H]1[C@@]2(C)CCC[C@@]1(C)C(=O)O | 0.2
CC1=CC[C@@H]2[C@](CC#N)(CC[C@H]3[C@@]2(C)CCC[C@@]3(C)C(=O)OCCO)C1 | 0.5
CC1=C[C@@]2(CC#N)CC[C@H]3[C@@](C)(CCC[C@@]3(C)C(=O)O)[C@@H]2CC1 | 0.48
CC1=CC[C@@H]2[C@](CC#N)(CC[C@H]3[C@@]2(C)CCC[C@@]3(C)C(=O)O)C1 | 0.63
C[C@@H]1C[C@H]2[C@@H]3CCC4=CC(=O)C=C[C@]4(C)[C@@]3(F)[C@@H](O)C[C@]2(C)[C@@]1(O)C(=O)CO [DEXAMETHASONE] | 0.16
C[C@@]12CC[C@@H]3[C@@](CC[C@H]4[C@@]3(C)CCC[C@@]4(C)C(=O)O)(CC(=O)N1)C2 [ISOSTEVIOL LACTAM] | 0.15
C[C@@]12CC[C@@H]3[C@@](CC[C@H]4[C@@]3(C)CCC[C@@]4(C)C(=O)O)(C/C1=N\O)C2 [ISOSTEVIOL OXIME] | 0.15
C[C@@]12CC[C@@H]3[C@@](CC[C@H]4[C@@]3(C)CCC[C@@]4(C)C(=O)O)(CC1=O)C2 [ISOSTEVIOL] | 0.29
